{"data": "Measurements from different studies", "RIOK1": "Serine/threonine-protein kinase RIO1 (RIOK1, Homo sapiens, UniProt Q9BRS2)", "CD209": "CD209 antigen (CD209, Homo sapiens, UniProt Q9NNX6)", "SLC22A11": "Solute carrier family 22 member 11 (SLC22A11, Homo sapiens, UniProt Q9NSA0)"}
{"Structure (SMILES)": "C[C@]1(O)CCCN(c2nc(Nc3ccc(S(=O)(=O)N[C@H]4CC[C@H](CN5CCN(c6ccc(C7CCC(=O)NC7=O)cc6F)CC5)CC4)cc3Cl)ncc2C(F)(F)F)C1 (stereo partly drawn)", "target": "RIOK1", "assay": "binding, competition with immobilised ligand", "setting": "1 µM", "measurement": "remaining binding", "value": "88%"}
{"Structure (SMILES)": "C1=C/COCc2cc(ccc2OCCN2CCCC2)Nc2nccc(n2)-c2cccc(c2)COC/1", "target": "Tyrosine-protein kinase ITK/TSK (ITK, Homo sapiens, UniProt Q08881)", "assay": "cell-free assay", "setting": "0.1 µM", "measurement": "remaining signal", "value": "90%"}
{"Structure (SMILES)": "O=C(ON1C(=O)CCC1=O)c1cc(C(F)(F)F)cc(C(F)(F)F)c1", "target": "CD209", "assay": "cell-free assay", "setting": "pH 7.4", "measurement": "kinact", "value": "0.00574 s⁻¹"}
{"Structure (SMILES)": "CCN1/C(=C/C(C)=O)Sc2ccc(F)cc21", "target": "5-hydroxytryptamine receptor 3A (HTR3A, Homo sapiens, UniProt P46098)", "assay": "ligand displacement, radioligand", "setting": "10 µM", "measurement": "inhibition", "value": "0%"}
{"Structure (SMILES)": "O=C(O)CCc1nc(-c2ccccc2)c(-c2ccccc2)o1", "target": "SLC22A11", "assay": "transporter uptake, inhibitor", "setting": "25 µM", "measurement": "inhibition", "value": "81.6%"}
{"Structure (SMILES)": "CCCCC(=O)Nc1ccc(-c2ccc3ncn(CCC)c(=O)c3c2)cn1", "target": "RIOK1", "assay": "binding, competition with immobilised ligand", "setting": "0.5 µM", "measurement": "remaining binding", "value": "100%"}
{"Structure (SMILES)": "COc1c(Nc2cc(C(F)(F)F)cc(C(F)(F)F)c2)c(=O)c1=O", "target": "CD209", "assay": "cell-free assay, inhibitor", "setting": "pH 7.4", "measurement": "kinact/KI", "value": "0.916 M⁻¹ s⁻¹"}
{"Structure (SMILES)": "CCCc1nc2c(C)cc(-c3nc4ccccc4n3C)cc2n1Cc1ccc(-c2ccccc2C(=O)O)cc1", "target": "SLC22A11", "assay": "transporter uptake, inhibitor", "setting": "25 µM", "measurement": "inhibition", "value": "90.2%"}
{"Structure (SMILES)": "Cc1cc(S(=O)(=O)N[C@H]2CC[C@H](CN3CCN(c4ccc(C5CCC(=O)NC5=O)cc4F)CC3)CC2)ccc1Nc1ncc(C(F)(F)F)c(N2CCC[C@](C)(O)C2)n1 (stereo partly drawn)", "target": "STE20-like serine/threonine-protein kinase (SLK, Homo sapiens, UniProt Q9H2G2)", "assay": "binding, competition with immobilised ligand", "setting": "1 µM", "measurement": "remaining binding", "value": "55%"}
{"Structure (SMILES)": "O=C(N/N=C/c1ccc([N+](=O)[O-])o1)c1cc([N+](=O)[O-])cc([N+](=O)[O-])c1O", "target": "SLC22A11", "assay": "transporter uptake, inhibitor", "setting": "25 µM", "measurement": "inhibition", "value": "78.3%"}
{"Structure (SMILES)": "NC/C(=C\\F)COc1cccc(Cn2c(=S)[nH]c(=O)c3[nH]cnc32)c1", "target": "Diamine oxidase [copper-containing] (AOC1, Homo sapiens, UniProt P19801)", "assay": "enzyme activity, inhibitor", "setting": "1 µM", "measurement": "inhibition", "value": "2.46%"}
{"Structure (SMILES)": "C#Cc1cc(-c2cc(Nc3nc(N[C@@H](C)c4ccc(F)cn4)ncc3Cl)n[nH]2)ccc1C=O", "target": "Serine/threonine-protein kinase SIK2 (SIK2, Homo sapiens, UniProt Q9H0K1)", "assay": "enzyme activity, inhibitor", "setting": "0.2 µM", "measurement": "inhibition", "value": "97.4%"}
{"Structure (SMILES)": "COc1ccc2oc(-c3ccc4nc(N)oc4c3)c/c(=N\\c3ccccc3NC(=O)CCN)c2c1", "target": "Transient receptor potential cation channel subfamily M member 7 (TRPM7, Homo sapiens, UniProt Q96QT4)", "assay": "binding", "setting": "1 µM", "measurement": "remaining binding", "value": "106%"}
{"Structure (SMILES)": "C[C@@H]1CC(=O)NN=C1c1ccc(NN=C(C#N)C#N)cc1", "target": "SLC22A11", "assay": "transporter uptake, inhibitor", "setting": "25 µM", "measurement": "inhibition", "value": "76.1%"}
{"Structure (SMILES)": "Cc1cc(F)cc2c(CCC(=O)N[C@@H]3C(=O)NC[C@H]3O)c(-c3ccc(F)cc3)[nH]c12", "target": "Delta-type opioid receptor (OPRD1, Homo sapiens, UniProt P41143)", "assay": "cell-free assay", "setting": "10 µM", "measurement": "inhibition", "value": "1%"}
{"Structure (SMILES)": "CCCCC1=NC2(CCCC2)C(=O)N1Cc1ccc(-c2ccccc2-c2nnn[nH]2)cc1", "target": "SLC22A11", "assay": "transporter uptake, inhibitor", "setting": "25 µM", "measurement": "inhibition", "value": "50 to 90%"}
{"Structure (SMILES)": "C[C@]1(O)CCCN(c2nc(Nc3ccc(S(=O)(=O)N[C@H]4CC[C@H](CN5CCN(c6ccc(C7CCC(=O)NC7=O)cc6F)CC5)CC4)cc3F)ncc2C(F)(F)F)C1 (stereo partly drawn)", "target": "RIOK1", "assay": "binding, competition with immobilised ligand", "setting": "1 µM", "measurement": "remaining binding", "value": "100%"}
{"Structure (SMILES)": "Cc1cc(O)c(-c2ccc([C@@H](C)CN(C)C)cc2)c2c1[nH]c(=O)c1sccc12", "target": "Serine/threonine-protein kinase Nek8 (NEK8, Homo sapiens, UniProt Q86SG6)", "assay": "enzyme activity, inhibitor", "setting": "0.1 µM", "measurement": "inhibition", "value": "4.95%"}
